Assay results from ChEMBL document CHEMBL1149126, “3-phenyl-6-(2-pyridyl)methyloxy-1,2,4-triazolo[3,4-a]phthalazines and analogues: high-affinity gamma-aminobutyric acid-A benzodiazepine receptor ligands with alpha 2, alpha 3, and alpha 5-subtype binding selectivity over alpha 1” (J Med Chem, 2004).

How the values were obtained:
[1] = molecular target: T1, GABA-A receptor; alpha-1/beta-3/gamma-2 (Homo sapiens, UniProt P14867+P18507+P28472); test: Binding affinity for human GABA-A receptor alpha-1-beta-3-gamma-2 subunits in L(tk-) cells
T1 sequence (P14867 whole entry): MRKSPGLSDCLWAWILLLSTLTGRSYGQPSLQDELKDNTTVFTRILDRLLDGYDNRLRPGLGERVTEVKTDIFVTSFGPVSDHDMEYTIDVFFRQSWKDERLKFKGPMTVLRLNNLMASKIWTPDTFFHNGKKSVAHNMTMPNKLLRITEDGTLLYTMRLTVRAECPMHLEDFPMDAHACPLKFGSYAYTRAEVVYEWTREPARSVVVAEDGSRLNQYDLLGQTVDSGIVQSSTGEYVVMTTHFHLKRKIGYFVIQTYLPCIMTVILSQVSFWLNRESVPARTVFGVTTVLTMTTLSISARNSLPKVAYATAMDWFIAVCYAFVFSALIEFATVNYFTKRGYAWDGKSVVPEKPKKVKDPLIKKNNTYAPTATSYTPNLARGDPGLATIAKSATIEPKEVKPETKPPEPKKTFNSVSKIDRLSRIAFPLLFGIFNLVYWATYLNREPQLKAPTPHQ
T1 sequence (P18507 whole entry): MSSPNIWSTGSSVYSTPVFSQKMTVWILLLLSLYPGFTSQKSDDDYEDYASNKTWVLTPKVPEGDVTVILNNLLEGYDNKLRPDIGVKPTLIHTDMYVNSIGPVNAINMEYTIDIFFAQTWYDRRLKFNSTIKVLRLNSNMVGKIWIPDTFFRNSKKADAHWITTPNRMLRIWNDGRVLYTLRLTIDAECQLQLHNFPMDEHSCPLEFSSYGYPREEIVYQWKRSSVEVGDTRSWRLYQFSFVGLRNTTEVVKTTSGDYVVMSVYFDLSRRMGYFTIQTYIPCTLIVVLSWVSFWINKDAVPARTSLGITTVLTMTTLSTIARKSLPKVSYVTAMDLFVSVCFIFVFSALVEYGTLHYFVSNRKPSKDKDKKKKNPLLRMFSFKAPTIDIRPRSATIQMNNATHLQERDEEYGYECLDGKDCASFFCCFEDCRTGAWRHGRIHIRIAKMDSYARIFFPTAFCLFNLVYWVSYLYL
T1 sequence (P28472 whole entry): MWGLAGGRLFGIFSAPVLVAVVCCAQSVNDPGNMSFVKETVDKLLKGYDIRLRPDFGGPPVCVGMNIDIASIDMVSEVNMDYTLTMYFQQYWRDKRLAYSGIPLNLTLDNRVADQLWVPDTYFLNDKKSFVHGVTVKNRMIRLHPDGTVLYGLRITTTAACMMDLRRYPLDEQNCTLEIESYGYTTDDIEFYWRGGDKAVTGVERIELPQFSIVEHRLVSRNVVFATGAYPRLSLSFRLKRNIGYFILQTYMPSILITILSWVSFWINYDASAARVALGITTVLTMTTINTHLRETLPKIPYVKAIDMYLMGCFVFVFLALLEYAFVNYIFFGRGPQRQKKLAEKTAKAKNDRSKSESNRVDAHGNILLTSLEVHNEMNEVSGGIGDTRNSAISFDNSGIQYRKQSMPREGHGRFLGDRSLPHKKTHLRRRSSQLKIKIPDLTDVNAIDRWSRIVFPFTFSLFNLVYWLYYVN

[2] = molecular target: T2, GABA-A receptor; alpha-2/beta-3/gamma-2 (Homo sapiens, UniProt P18507+P28472+P47869); test: Binding affinity for human GABA-A receptor alpha-2-beta-3-gamma-2 subunits in L(tk-) cells; format: cell-based
T2 sequence (P18507 whole entry): T1 sequence (P18507 whole entry)
T2 sequence (P28472 whole entry): T1 sequence (P28472 whole entry)
T2 sequence (P47869 whole entry): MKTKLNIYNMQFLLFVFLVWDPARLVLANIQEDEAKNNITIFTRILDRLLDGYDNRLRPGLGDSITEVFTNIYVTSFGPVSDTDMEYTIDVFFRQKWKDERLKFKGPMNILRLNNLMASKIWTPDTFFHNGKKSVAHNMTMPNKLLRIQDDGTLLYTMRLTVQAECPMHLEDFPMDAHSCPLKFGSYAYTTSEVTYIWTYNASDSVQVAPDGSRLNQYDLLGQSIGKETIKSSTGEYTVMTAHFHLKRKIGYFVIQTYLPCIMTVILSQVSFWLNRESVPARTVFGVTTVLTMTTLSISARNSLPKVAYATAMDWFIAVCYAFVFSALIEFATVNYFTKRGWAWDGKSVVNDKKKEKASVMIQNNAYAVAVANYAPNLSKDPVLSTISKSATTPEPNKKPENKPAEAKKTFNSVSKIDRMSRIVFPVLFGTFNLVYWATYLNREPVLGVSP

[3] = molecular target: T3, GABA-A receptor; alpha-5/beta-3/gamma-2 (Homo sapiens) (UniProt P18507+P28472+P31644); test: Partial agonistic activity against GABA-A receptor alpha-5-beta-3-gamma-2 subunits; format: functional
[4] = molecular target: T4, GABA-A receptor; alpha-1/beta-3/gamma-2 (Homo sapiens) (UniProt P14867+P18507+P28472); test: Inverse agonistic activity against GABA-A receptor alpha-1-beta-3-gamma-2 subunits; format: functional
[5] = molecular target: T5, GABA-A receptor; alpha-5/beta-3/gamma-2 (Homo sapiens, UniProt P18507+P28472+P31644); test: Binding affinity for human GABA-A receptor alpha-5-beta-3-gamma-2 subunits in L(tk-) cells; format: cell-based
T5 sequence (P18507 whole entry): T1 sequence (P18507 whole entry)
T5 sequence (P28472 whole entry): T1 sequence (P28472 whole entry)
T5 sequence (P31644 whole entry): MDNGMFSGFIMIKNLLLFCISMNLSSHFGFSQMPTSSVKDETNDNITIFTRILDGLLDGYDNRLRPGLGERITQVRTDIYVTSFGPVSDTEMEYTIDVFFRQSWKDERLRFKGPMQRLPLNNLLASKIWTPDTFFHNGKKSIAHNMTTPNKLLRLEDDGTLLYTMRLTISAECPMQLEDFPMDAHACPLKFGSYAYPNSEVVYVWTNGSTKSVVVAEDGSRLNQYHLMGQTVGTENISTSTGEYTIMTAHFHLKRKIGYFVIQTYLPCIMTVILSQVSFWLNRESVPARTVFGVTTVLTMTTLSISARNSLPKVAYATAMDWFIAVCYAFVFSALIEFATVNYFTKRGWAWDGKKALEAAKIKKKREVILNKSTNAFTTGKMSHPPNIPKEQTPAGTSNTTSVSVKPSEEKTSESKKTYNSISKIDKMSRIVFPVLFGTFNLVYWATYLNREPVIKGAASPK

[6] = molecular target: T6, GABA-A receptor; alpha-3/beta-3/gamma-2 (Homo sapiens, UniProt P18507+P28472+P34903); test: Binding affinity for human GABA-A receptor alpha-3-beta-3-gamma-2 subunits in L(tk-) cells; format: cell-based
T6 sequence (P18507 whole entry): T1 sequence (P18507 whole entry)
T6 sequence (P28472 whole entry): T1 sequence (P28472 whole entry)
T6 sequence (P34903 whole entry): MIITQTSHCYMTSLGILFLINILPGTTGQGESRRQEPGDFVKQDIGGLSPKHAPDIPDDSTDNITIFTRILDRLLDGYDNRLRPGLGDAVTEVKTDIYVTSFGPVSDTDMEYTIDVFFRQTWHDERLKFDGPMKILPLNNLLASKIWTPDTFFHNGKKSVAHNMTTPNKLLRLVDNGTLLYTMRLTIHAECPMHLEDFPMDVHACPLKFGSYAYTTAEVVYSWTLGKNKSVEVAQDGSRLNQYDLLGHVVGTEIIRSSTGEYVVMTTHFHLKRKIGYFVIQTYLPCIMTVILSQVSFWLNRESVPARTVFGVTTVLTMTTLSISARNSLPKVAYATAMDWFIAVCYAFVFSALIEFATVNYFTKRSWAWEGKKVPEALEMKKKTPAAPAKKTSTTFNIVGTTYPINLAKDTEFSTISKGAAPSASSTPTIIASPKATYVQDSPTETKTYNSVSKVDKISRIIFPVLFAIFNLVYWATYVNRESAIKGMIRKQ

[7] = molecular target: T7, GABA-A receptor; alpha-3/beta-3/gamma-2 (Homo sapiens) (UniProt P18507+P28472+P34903); test: Partial agonistic activity against GABA-A receptor alpha-3-beta-3-gamma-2
[8] = molecular target: T1, GABA-A receptor; alpha-1/beta-3/gamma-2; test: Binding affinity for human GABA-A receptor alpha-4-beta-3-gamma-2 subunits in L(tk-) cells; format: cell-based
[9] = molecular target: T7, GABA-A receptor; alpha-3/beta-3/gamma-2 (Homo sapiens); test: Maximum percent change compared to GABA EC20 against GABA-A alpha-3-beta-3-gamma-2 receptor; format: functional
[10] = Oral bioavailability in rat at a dose of 3 mg/kg; format: ADME, organism-based; conditions: in vivo, read-out: Bioavailabiility
Procedure, shortened: (§1)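 Plasma concentrations were followed to derive peak level and half-life.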

[11] = Half-life in rat at a dose of 3 mg/kg; format: ADME, organism-based; set-up: dose 3 mg/kg; conditions: in vivo
Procedure, shortened: as §1

[12] = Peak plasma concentration in rat at a dose of 3 mg/kg; format: ADME, organism-based; set-up: dose 3 mg/kg; conditions: read-out: Concentration
Procedure, shortened: as §1

[13] = molecular target: T3, GABA-A receptor; alpha-5/beta-3/gamma-2 (Homo sapiens); test: Maximum percent change compared to GABA EC20 against GABA-A alpha-5-beta-3-gamma-2 receptor; format: functional
[14] = molecular target: T4, GABA-A receptor; alpha-1/beta-3/gamma-2 (Homo sapiens); test: Maximum percent change compared to GABA EC20 against GABA-A alpha-1-beta-3-gamma-2 receptor; format: functional
[15] = molecular target: GABA-A receptor; alpha-2/beta-3/gamma-2 (Homo sapiens) (UniProt P18507+P28472+P47869); test: Maximum percent change compared to GABA EC20 against GABA-A alpha-2-beta-3-gamma-2 receptor; format: functional

| Structure (SMILES) | Ki [1] | Ki [2] | Activity [3] | Activity [4] | Ki [5] | Ki [6] | Activity [7] | Ki [8] | Efficacy [9] | bioavailability [10] | half-life [11] | Cmax [12] | Efficacy [13] | Efficacy [14] | Efficacy [15] |
| --- | --- | --- | --- | --- | --- | --- | --- | --- | --- | --- | --- | --- | --- | --- | --- |
| Cc1cccc(COc2nn3c(C4CC4)nnc3c3ccccc23)n1 | 32 nM | 9.7 nM | 26% | -15% | 0.92 nM | 3.1 nM | -13% |  |  |  |  |  |  |  |  |
| c1ccc(-c2nnc3c4c(c(OCc5ccccn5)nn23)C2CCC4CC2)cc1 |  | 26 nM |  |  | 1.2 nM | 12 nM |  | 71 nM | 38% | 33% | 1 h | 179 ng/mL | 18% | 51% | 23% |
